4 compounds from ChEMBL document CHEMBL1127497, “Studies on antiulcer drugs. 7. 2-Guanidino-4-pyridylthiazoles as histamine H2-receptor antagonists with potent gastroprotective effects against nonsteroidal antiinflammatory drug-induced injury” (J Med Chem, 1994) can be followed below.

The subject of assay [1] is Rattus norvegicus. In words: Effective dose against aspirin induced gastric lesions in rats after peroral administration. In kind it is functional. The settings on record: Stomach, po. The method, boiled down:
(§1)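 Male SD rats (~200 g), fasted 24 h. Test compound given orally in 0.1% MC, then aspirin 200 mg/kg in 0.2 N HCl/0.1% MC (10 mL/kg) orally 30 min later. Rats killed 1 h after aspirin. Ulcer index is the summed lesion length (mm); % inhibition is relative to controls. Seven rats per group for screening; ED50 by probit from three doses, ten rats per dose.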

For assay [2], the system named is Rattus norvegicus. Description: Effect on gastric mucosal blood flow at basal value which is 15 minutes before dosing of drugs at 10 mg/kg intragastrically. The conditions noted are these: route intragastric. In kind it is functional, Gastric mucosa. In short, it runs like this:
(§2)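 Male rats, five per group, test drug suspended in 0.1% MC given intragastrically. Aspirin 200 mg/kg in 0.2 N HCl/0.1% MC (0.2 mL) given ig 15 min later. […] Reported as mean ± SEM and % of initial.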

Assay [3] has as its target Histamine H2 receptor (Cavia porcellus, UniProt P47747). In words: Compound was tested for H2 receptor antagonistic activity against histamine stimulated chronotropic response in isolated guinea pig right atrium. In kind it is functional, tissue-based, Cardiac atrium. The method, boiled down: (§3)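 Guinea pig atrial strip under 0.3–0.6 g tension in Tyrode solution, 30 °C, gassed with 95% O2-5% CO2. Beating rate recorded. Histamine HCl 1 × 10-6 g/mL given; after washout, test compound added (single-concentration screen 1 × 10-6 g/mL) and histamine response compared before and 30 min after dosing. IC50 from three doses by probit analysis, three atria per dose.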

For assay [4], the system named is Rattus norvegicus. In words: Effect on gastric mucosal blood flow 60 minutes after administration of HCl and aspirin after drug dosing at 10 mg/kg intragastrically. The conditions noted are these: route intragastric. In kind it is functional, Gastric mucosa. In short, it runs like this:
as §2

Assay [5] concerns Rattus norvegicus. In words: Effective dose against indomethacin induced gastric lesions in rats after peroral administration. The format is functional. The settings on record: Stomach, po. The method, boiled down: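 Male SD rats (~200 g), fasted 24 h, dosed orally with test compound in 0.1% MC, ten per group. Indomethacin 5 mg/kg in 0.1% MC given orally 30 min later, then 0.35 N HCl (5 mL/kg) orally after 1 h. Killed 1 h after that. Ulcer index is the summed lesion length. ED50 by probit from three doses.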

Assay [6] concerns Rattus norvegicus. In words: Effect on gastric mucosal blood flow 15 minutes before dosing of HCl and aspirin after drug dosing at 32 mg/kg intragastrically. The conditions noted are these: route intragastric. In kind it is functional, Gastric mucosa. In short, it runs like this: as §2
For assay [7], the system named is Rattus norvegicus. In words: Effect on gastric mucosal blood flow 30 minutes after administration of HCl and aspirin after drug dosing at 32 mg/kg intragastrically. In kind it is functional, Gastric mucosa. The settings on record: route intragastric. The method, boiled down: as §2
Assay [8] concerns Rattus norvegicus. In words: Inhibition of histamine stimulated gastric acid secretion in lumen perfused anaesthetized rats after 1 mg/kg intravenous dose. The format is functional. The settings on record: Stomach. The method, boiled down:
(§4)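 Male SD rats (~250 g), fasted 24 h, urethane 1.25 g/kg ip. Stomach lumen perfused with saline; perfusate titrated with 25 mM NaOH. Histamine infused iv at 3 mg/kg/h. At plateau, compound given iv at 1 mg/kg. Result expressed as maximal inhibition of acid output; n = 2.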

In assay [9] the target is Histamine H2 receptor (Cavia porcellus) (UniProt P47747). In words: H2 receptor antagonistic activity against histamine stimulated chronotropic response in isolated guinea pig right atrium at 1x10E-6 g/mL. The format is functional, tissue-based. The conditions noted are these: Cardiac atrium. In short, it runs like this: as §3
Assay [10] relates to Rattus norvegicus. In words: Effect on gastric mucosal blood flow at basal value which is 15 minutes before dosing of drugs at 32 mg/kg intragastrically. The format is functional, Gastric mucosa. The settings on record: route intragastric. In short, it runs like this:
as §2

Assay [11] concerns Rattus norvegicus. In words: Effect on gastric mucosal blood flow 15 minutes before dosing of HCl and aspirin after drug dosing at 10 mg/kg intragastrically. The format is functional, Gastric mucosa. The conditions noted are these: route intragastric. The method, boiled down: as §2
The subject of assay [12] is Rattus norvegicus. Description: Effect on gastric mucosal blood flow 30 minutes after administration of HCl and aspirin after drug dosing at 10 mg/kg intragastrically. The format is functional, Gastric mucosa. The settings on record: route intragastric. In short, it runs like this: as §2
Assay [13] concerns Rattus norvegicus. In words: Evaluated for inhibition of basal gastric acid secretion in pyolus-ligated rats after intraduodenal administration. The conditions noted are these: Stomach, id.
The subject of assay [14] is Canis familiaris. In words: Effective dose against tetragastrin stimulated gastric acid secretion in conscious Hiedenhain-pouch dogs after peroral administration. The format is functional. The conditions noted are these: Canis lupus familiaris, Stomach, po. The method, boiled down: (§5)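 Beagle Heidenhain-pouch dogs, 8–13 kg, oral dosing. Acid concentration titrated to pH 7 with 0.1 N NaOH; total acid output is volume × concentration. Change is relative to predosing output. ED50 by probit from three or four doses, three or four dogs per dose.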

In assay [15] the test system is Rattus norvegicus. Description: Inhibition of aspirin induced gastric lesions in rats after peroral dose of 32 mg/kg. In kind it is functional. The conditions noted are these: Stomach, route oral. The method, boiled down:
as §1

Assay [16] has as its system Canis familiaris. Description: Evaluated against tetragastrin stimulated gastric acid secretion in conscious Hiedenhain-pouch dogs at a dose of 0.32 mg/kg, po. In kind it is functional. The settings on record: Canis lupus familiaris, Stomach. The method, boiled down: as §5
In assay [17] the test system is Rattus norvegicus. In words: Effect on gastric mucosal blood flow 60 minutes after administration of HCl and aspirin after drug dosing at 32 mg/kg intragastrically. The format is functional, Gastric mucosa. The conditions noted are these: route intragastric. The method, boiled down:
as §2

Assay [18] is filed under the species Canis familiaris. Description: animal or person. The settings on record: Canis lupus familiaris, Stomach, po, read-out: Inhibition.
The subject of assay [19] is Rattus norvegicus. Description: Effect on gastric mucosal blood flow 60 minutes after administration of HCl and aspirin after drug dosing at 100 mg/kg intragastrically. The conditions noted are these: route intragastric. The format is functional, Gastric mucosa. In short, it runs like this: as §2
The test system of assay [20] is Rattus norvegicus. Description: Effect on gastric mucosal blood flow at basal value which is 15 minutes before dosing of drugs at 100 mg/kg intragastrically. The format is functional, Gastric mucosa. The conditions noted are these: route intragastric. In short, it runs like this:
as §2

Assay [21] has as its system Canis familiaris. Description: Evaluated against tetragastrin stimulated gastric acid secretion in conscious Hiedenhain-pouch dogs at a dose of 0.32 mg/Kg, po. The format is functional. The settings on record: Canis lupus familiaris, Stomach. In short, it runs like this: as §5
For assay [22], the system named is Rattus norvegicus. Description: Effect on gastric mucosal blood flow 15 minutes before dosing of HCl and aspirin after drug dosing at 100 mg/kg intragastrically. The format is functional, Gastric mucosa. The settings on record: route intragastric. The method, boiled down: as §2
Assay [23] relates to Rattus norvegicus. In words: Evaluated against histamine stimulated gastric acid secretion in lumen perfused anaesthetized rats after 1 mg/kg intravenous dose. In kind it is functional. The settings on record: Stomach. The method, boiled down: as §4
In assay [24] the test system is Rattus norvegicus. Description: Effect on gastric mucosal blood flow 30 minutes after administration of HCl and aspirin after drug dosing at 100 mg/kg intragastrically. The conditions noted are these: route intragastric. The format is functional, Gastric mucosa. The method, boiled down:
as §2

The test system of assay [25] is Rattus norvegicus. In words: Evaluated for inhibition of basal gastric acid secretion on pyolus-ligated rats after intraduodenal administration. The settings on record: Stomach, id.
Assay [26] concerns Rattus norvegicus. Description: Evaluated against aspirin induced gastric lesions in rats after peroral dose of 100 mg/kg. The settings on record: Stomach, route oral. The format is functional. The method, boiled down:
as §1

Sequence of Histamine H2 receptor (Cavia porcellus) (P47747 whole entry): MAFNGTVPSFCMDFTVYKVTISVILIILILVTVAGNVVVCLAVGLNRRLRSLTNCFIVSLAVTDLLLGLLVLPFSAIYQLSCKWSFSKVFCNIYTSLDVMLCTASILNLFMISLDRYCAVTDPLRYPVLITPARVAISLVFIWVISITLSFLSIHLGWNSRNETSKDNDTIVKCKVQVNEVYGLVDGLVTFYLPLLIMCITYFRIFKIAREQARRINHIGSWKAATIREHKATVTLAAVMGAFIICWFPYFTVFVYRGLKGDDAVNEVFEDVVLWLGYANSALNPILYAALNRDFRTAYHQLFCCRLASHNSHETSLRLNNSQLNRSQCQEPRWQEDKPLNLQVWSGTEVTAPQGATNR
Sequence of Histamine H2 receptor (P47747 whole entry): as above

Usually ED50 stands for the dose that gives a 50% effect, or the effect in half of the subjects. A higher ED50 goes with weaker potency. As a reminder, the IC50 is the point on the concentration scale where inhibition reaches its midpoint. Read a low IC50 as inhibition by little substance. The term inhibition denotes the change of the read-out against control, counted positive when it falls. Low values mean a response near the control, high ones a response far below the control. As to `CC(=O)NCc1cccc(-c2csc(N=C(N)N)n2)n1.Cl`, the ED50 in [1] was 13.3 mg/kg; in assay [5], 6.5 mg/kg; in assay [13] it was 12.6 mg/kg; in assay [14], 0.063 mg/kg. The Flow rate in assay [2] amounted to 70.4 ml min-1 100g-1; in [4] it was 61 ml min-1 100g-1; in assay [6], 65.3 ml min-1 100g-1; in [7] it was 63.1 ml min-1 100g-1; in assay [10], 58.9 ml min-1 100g-1; in assay [11], 70.2 ml min-1 100g-1. For the same compound, the Flow rate in assay [12] is listed as 67.9 ml min-1 100g-1; in assay [17], 60.4 ml min-1 100g-1. Further, in assay [3], the IC50 worked out at 1.3 µM. In assay [8], the inhibition in vivo at 1 mg/kg was 82%. The compound also had an inhibition in assay [9] of 66%. The compound also registered an inhibition in vivo at 32 mg/kg in assay [15] of 68%. Also, the inhibition in vivo at 0.32 mg/kg in assay [16] came to 95%.

In [8], `CN/C(=N\CCSCc1nc[nH]c1C)NC#N` [CIMETIDINE] yielded an inhibition in vivo at 1 mg/kg of 53%. Further, the inhibition in [9] was determined as 43%. The same compound gave an inhibition in vivo at 32 mg/kg in assay [15] of 33%. In assay [18], the inhibition in vivo at 22 mg/kg came out at 22%.

With `CNC(=C[N+](=O)[O-])NCCSCc1ccc(CN(C)C)o1` [RANITIDINE], the ED50 in assay [1] is above 100 mg/kg; in [25], 30.5 mg/kg; in [14] it was 0.3 mg/kg. Moreover, the Flow rate stood at 55.4 ml min-1 100g-1 in assay [19], 85.3 ml min-1 100g-1 in [20], 82.3 ml min-1 100g-1 in [22] and 53.4 ml min-1 100g-1 in assay [24]. This compound also had an IC50 in assay [3] of 3.4 µM. The compound further registered an inhibition in vivo at 0.32 mg/kg in [21] of 41%. The inhibition in vivo at 1 mg/kg in assay [23] amounted to 72%. The inhibition in assay [9] was 44%. Moreover, the inhibition in vivo at 32 mg/kg in [15] came to 3%.

As for `CC(=O)OCC(=O)NCCCOc1cccc(CN2CCCCC2)c1` [ROXATIDINE ACETATE], the inhibition in vivo at 1 mg/kg in [8] worked out at 84%. For the same compound, the inhibition in [9] came out at 76%. In assay [26], the inhibition in vivo at 100 mg/kg came to 31%. Further, the inhibition in vivo at 0.32 mg/kg in assay [16] was 58%.
